Measured values: ChEMBL document CHEMBL4316592, “Synthesis of new derivatives of boehmeriasin A and their biological evaluation in liver cancer” (Eur J Med Chem, 2019)
Activity calls are given as the source filed them. No cut-off for these calls is given here.

Tests used:
Mahlavu [1] = assay: Cell cycle arrest in human Mahlavu cells assessed as accumulation of cells at S phase at 1 uM after 24 hrs by propidium iodide staining-based flow cytometric analysis (reference value: 23.2%); format: functional
Mahlavu [2] = assay: Cell cycle arrest in human Mahlavu cells assessed as accumulation of cells at subG1 phase at 1 uM after 72 hrs by propidium iodide staining-based flow cytometric analysis (reference value: 22.4%); format: functional
Mahlavu [3] = assay: Induction of apoptosis in human Mahlavu cells assessed as viable cells at 1 uM after 48 hrs by Annexin V-FITC/propidium iodide staining-based flow cytometric analysis (reference value: 98.48%); format: functional; details: read-out: Activity
Huh-7 [4] = assay: Cell cycle arrest in human HuH7 cells assessed as accumulation of cells at G1 phase at 1 uM after 72 hrs by propidium iodide staining-based flow cytometric analysis (reference value: 51.6%); format: functional
Huh-7 [5] = assay: Cell cycle arrest in human HuH7 cells assessed as accumulation of cells at G2/M phase at 1 uM after 72 hrs by propidium iodide staining-based flow cytometric analysis (reference value: 28.2%); format: functional
Huh-7 [6] = assay: Down-regulation of CDK2 protein expression in human HuH7 cells at 1 uM after 24 to 72 hrs by Western blot analysis; format: functional, cell-based
SNU-475 = assay: Cytotoxicity against human SNU475 cells after 72 hrs by SRB assay; format: functional, cell-based; details: Homo sapiens, SNU-475, 72 h; read-out: IC50
How it was run: (§1)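 SRB assay. Cells plated per well (HCT116 3000; Huh7, Hep3B, HepG2, MCF-7 2000; Mahlavu, FOCUS, SNU475 1000) and grown 24 h. Compounds came from 20 mM DMSO stocks and were tested in triplicate, 40 to 2,5 (or 2,5 to 0,03) per printed range, for 72 h. Cells fixed in 10% TCA, stained with 0.4% SRB, dye dissolved in 10 mM Tris, A515 read. IC50 derived after DMSO normalization.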

Huh-7 [7] = assay: Down-regulation of cyclin-B1 protein expression in human HuH7 cells at 1 uM after 24 to 72 hrs by Western blot analysis; format: functional, cell-based
Huh-7 [8] = assay: Induction of apoptosis in human HuH7 cells assessed as viable cells at 1 uM after 24 hrs by Annexin V-FITC/propidium iodide staining-based flow cytometric analysis (reference value: 97.30%); format: functional; details: Huh-7, 24 h, read-out: Activity
Huh-7 [9] = assay: Cytotoxicity against human HuH7 cells after 72 hrs by RTCA analysis; format: functional, cell-based; details: Huh-7, 72 h
How it was run: (§2)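 xCELLigence impedance real-time growth assay. Huh7 (2000) or Mahlavu (1000) cells plated, treated after 24 h at log phase with a 2-fold dilution series (4 steps) from a top concentration of 1. Cell index recorded every 10 min for 24 h, then every 30 min. Growth inhibition normalized to DMSO; IC50 taken at 24, 48, 72 h.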

Mahlavu [10] = assay: Cell cycle arrest in human Mahlavu cells assessed as accumulation of cells at G1 phase at 1 uM after 24 hrs by propidium iodide staining-based flow cytometric analysis (reference value: 33.8%); format: functional
Homo sapiens = species on record: Homo sapiens; assay: Induction of SAPK/JNK phosphorylation at Thr183/Tye185 residues in human HuH7 cells at 1 uM after 24 to 72 hrs by Western blot analysis; format: cell-based
Huh-7 [11] = assay: Induction of apoptosis in human HuH7 cells assessed as necrotic cells at 1 uM after 24 hrs by Annexin V-FITC/propidium iodide staining-based flow cytometric analysis (reference value: 0.03%); format: functional
Huh-7 [12] = assay: Down-regulation of CDK1 protein expression in human HuH7 cells at 1 uM after 24 to 72 hrs by Western blot analysis; format: functional, cell-based
Mahlavu [13] = assay: Cytotoxicity against human Mahlavu cells after 48 hrs by RTCA analysis; format: functional, cell-based; how it was run: as §2
Mahlavu [14] = assay: Induction of apoptosis in human Mahlavu cells assessed as viable cells at 1 uM after 72 hrs by Annexin V-FITC/propidium iodide staining-based flow cytometric analysis (reference value: 96.05%); format: functional; details: read-out: Activity
Mahlavu [15] = assay: Induction of apoptosis in human Mahlavu cells assessed as early apoptotic cells at 1 uM after 24 hrs by Annexin V-FITC/propidium iodide staining-based flow cytometric analysis (reference value: 0.09%); format: functional
Mahlavu [16] = assay: Cell cycle arrest in human Mahlavu cells assessed as accumulation of cells at G2/M phase at 1 uM after 48 hrs by propidium iodide staining-based flow cytometric analysis (reference value: 22.3%); format: functional
Mahlavu [17] = assay: Down-regulation of cyclin-B1 protein expression in human Mahlavu cells at 1 uM after 24 to 72 hrs by Western blot analysis; format: functional, cell-based
Mahlavu [18] = assay: Down-regulation of cyclin E protein expression in human Mahlavu cells at 1 uM after 24 to 72 hrs by Western blot analysis; format: functional, cell-based
Huh-7 [19] = assay: Cytotoxicity against human HuH7 cells after 24 hrs by RTCA analysis; format: functional, cell-based; details: Huh-7, 24 h; how it was run: as §2
Mahlavu [20] = assay: Induction of apoptosis in human Mahlavu cells assessed as necrotic cells at 1 uM after 24 hrs by Annexin V-FITC/propidium iodide staining-based flow cytometric analysis (reference value: 0.13%); format: functional
Huh-7 [21] = assay: Induction of apoptosis in human HuH7 cells assessed as late apoptotic cells at 1 uM after 72 hrs by Annexin V-FITC/propidium iodide staining-based flow cytometric analysis (reference value: 2.34%); format: functional
Mahlavu [22] = assay: Cell cycle arrest in human Mahlavu cells assessed as accumulation of cells at subG1 phase at 1 uM after 24 hrs by propidium iodide staining-based flow cytometric analysis (reference value: 18.3%); format: functional
Mahlavu [23] = assay: Cell cycle arrest in human Mahlavu cells assessed as accumulation of cells at S phase at 1 uM after 72 hrs by propidium iodide staining-based flow cytometric analysis (reference value: 13%); format: functional
Mahlavu [24] = assay: Cell cycle arrest in human Mahlavu cells assessed as accumulation of cells at G2/M phase at 1 uM after 72 hrs by propidium iodide staining-based flow cytometric analysis (reference value: 20%); format: functional
Huh-7 [25] = assay: Cell cycle arrest in human HuH7 cells assessed as accumulation of cells at subG1 phase at 1 uM after 72 hrs by propidium iodide staining-based flow cytometric analysis (reference value: 4.7%); format: functional
Huh-7 [26] = assay: Cell cycle arrest in human HuH7 cells assessed as accumulation of cells at S phase at 1 uM after 24 hrs by propidium iodide staining-based flow cytometric analysis (reference value: 14.2%); format: functional
Huh-7 [27] = assay: Cell cycle arrest in human HuH7 cells assessed as accumulation of cells at G2/M phase at 1 uM after 48 hrs by propidium iodide staining-based flow cytometric analysis (reference value: 33.5%); format: functional
HepG2 = assay: Cytotoxicity against human HepG2 cells after 72 hrs by SRB assay; format: functional, cell-based; details: Homo sapiens, HepG2, 72 h; read-out: IC50; how it was run: as §1
Huh-7 [28] = assay: Induction of apoptosis in human HuH7 cells assessed as necrotic cells at 1 uM after 48 hrs by Annexin V-FITC/propidium iodide staining-based flow cytometric analysis (reference value: 0.02%); format: functional
Mahlavu [29] = assay: Induction of apoptosis in human Mahlavu cells assessed as increase in cytochrome C levels at 1 uM by Hoechst staining-based assay; format: functional, cell-based
Mahlavu [30] = assay: Induction of apoptosis in human Mahlavu cells assessed as early apoptotic cells at 1 uM after 48 hrs by Annexin V-FITC/propidium iodide staining-based flow cytometric analysis (reference value: 0%); format: functional

SMILES	Activity (Mahlavu [1]) [%]	Activity (Mahlavu [2]) [%]	viability at 1 µM (Mahlavu [3]) [%]	Activity (Huh-7 [4]) [%]	Activity (Huh-7 [5]) [%]	Activity (Huh-7 [6])	IC50 (SNU-475) [nM]	Activity (Huh-7 [7])	viability at 1 µM (Huh-7 [8]) [%]	IC50 (Huh-7 [9]) [nM]	Activity (Mahlavu [10]) [%]	Activity (Homo sapiens)	Activity (Huh-7 [11]) [%]	Activity (Huh-7 [12])	IC50 (Mahlavu [13]) [nM]	viability at 1 µM (Mahlavu [14]) [%]	Activity (Mahlavu [15]) [%]	Activity (Mahlavu [16]) [%]	Activity (Mahlavu [17])	Activity (Mahlavu [18])	further results
COc1ccc2c3c(c4cc(OC)c(OC)cc4c2c1)CN1CCCCC1C3O (racemic)	14.3	48.9	99	17.9	11.5	Active	15	Active	99.1	400	36.8	Active	0	Active	4	62.7	0.04	32.9	Active	Active	IC50 (Huh-7 [19]): 800 nM; Activity (Mahlavu [20]): 0.13%; Activity (Huh-7 [21]): 17.97%; Activity (Mahlavu [22]): 16.5%; Activity (Mahlavu [23]): 10.2%; Activity (Mahlavu [24]): 31.4%; Activity (Huh-7 [25]): 62.9%; Activity (Huh-7 [26]): 13.2%; Activity (Huh-7 [27]): 18.1%; IC50 (HepG2): 2700 nM; Activity (Huh-7 [28]): 0.16%; Activity (Mahlavu [29]): Active; Activity (Mahlavu [30]): 0%
COc1ccc2c3c(c4cc(OC)c(OC)cc4c2c1)CN1CCCC[C@@H]1C3	17.5	26.9	91.8	24.3	9.5	Active	14	Active	98.9	700	43.8	Active	0	Active	400	85.3	0.12	16.6	Active	Active	IC50 (Huh-7 [19]): 1400 nM; Activity (Mahlavu [20]): 0.57%; Activity (Huh-7 [21]): 16.15%; Activity (Mahlavu [22]): 15%; Activity (Mahlavu [23]): 9.1%; Activity (Mahlavu [24]): 49.9%; Activity (Huh-7 [25]): 57.5%; Activity (Huh-7 [26]): 15.9%; Activity (Huh-7 [27]): 24.4%; IC50 (HepG2): 60 nM; Activity (Huh-7 [28]): 0.07%; Activity (Mahlavu [29]): Active; Activity (Mahlavu [30]): 0%
